# Key:
# B16 [1] = assay: Percentage change in cell number of B16 melanoma cells treated with 10e-5 M dose; assay type: functional, Mus musculus
# Summary of the method: (§1)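 B16 melanoma cells exposed to 10⁻⁵ or 10⁻⁶ M compound for 8 h, then rinsed three times with fresh medium. Cells then grown in drug-free medium for 48 h and counted. Result given as percent change relative to the cell number at time zero. Controls are the average of three experiments.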
# Mus musculus [2] = assay: Antitumor activity of taxoland the derivative against mammary carcinoma xenograft in mice; assay type: functional
# Summary of the method: (§2)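 MX-1 human mammary carcinoma xenograft implanted under the renal capsule in mice. Study run at the National Cancer Institute following NIH Publication No. 84-2635. Tumor weights recorded at the start and at the end. Survivors counted after 11 days. %T/C = (Δ tumor weight treated/Δ tumor weight control) × 100 where the tumor grows, and (Δ tumor weight treated/initial control tumor weight) × 100 where it regresses.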
# Mus musculus [3] = assay: Tumor growth or regression measured as Percent treated by control at a dose of 33 mg/Kg to mice with MX-1 xenograft; CR refers to complete remission or when the tumor is no longer detectable; assay type: functional, organism-based; summary of the method: as §2
# B16 [4] = assay: Relative effect on B16 melanoma cell proliferation was determined [IC50 (taxol)/IC50 (derivative)]; assay type: functional, Mus musculus
# Mus musculus [5] = assay: Number of survivors after 11 days at a dose of 8.25 mg/Kg tested in 4 mice; assay type: functional
# Summary of the method: (§3)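 MX-1 human mammary carcinoma xenograft implanted under the renal capsule of mice. The study was run at the National Cancer Institute following the procedures of NIH Publication No. 84-2635. Average tumor weight was recorded at the start and end of treatment, and survivors were counted after 11 days. Dosed groups were compared with an untreated control group.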
# Bos taurus = species on record: Bos taurus; assay: Relative effect on microtubular assembly (Tubulin polymerized by derivative/tubulin polymerized by taxol); assay type: functional
# Summary of the method: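 Bovine brain tubulin, purified from microtubule-associated proteins by phosphocellulose chromatography, used at 10 μM. Turbidity followed at 350 nm. Polymer pelleted at 200000g, 37 °C, 4 min, depolymerized on ice, and protein measured by Bradford.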
# Mus musculus [6] = assay: Tumor growth or regression measured as Percent treated by control at a dose of 16.5 mg/Kg to mice with MX-1 xenograft; assay type: functional; summary of the method: as §2
# Mus musculus [7] = assay: Tumor growth or regression measured as Percent treated by control at a dose of 4.13 mg/Kg to mice with MX-1 xenograft; assay type: functional
# Summary of the method: (§4)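 Subrenal capsule human mammary carcinoma (MX-1) xenograft in mice, run at the National Cancer Institute by NIH Publication No. 84-2635 procedures. Initial and final average tumor weights recorded, with survivors counted after 11 days. %T/C is (Δ tumor weight treated/Δ tumor weight controls)×100 for growing tumors. For regressing tumors it is (Δ tumor weight treated/initial control tumor weight)×100.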
# Mus musculus [8] = assay: Final average tumor weight was measured in mice induced with human mammary carcinoma at a dose of 8.25 mg/Kg; assay type: functional; summary of the method: as §2
# B16 [9] = assay: Percentage change in cell number of B16 melanoma cells treated with 10e-6 M dose; assay type: functional, Mus musculus; summary of the method: as §1
# Mus musculus [10] = assay: final average tumor weight was measured in mice induced with human mammary carcinoma at a dose of 33 mg/Kg; assay type: functional; summary of the method: as §4
# Mus musculus [11] = assay: Number of survivors after 11 days at a dose of 4.13 mg/Kg tested in 5 mice; assay type: functional; summary of the method: as §3
# Mus musculus [12] = assay: Final average tumor weight was measured in mice induced with human mammary carcinoma at a dose of 4.13 mg/Kg; assay type: functional; summary of the method: as §2
# Mus musculus [13] = assay: Initial average tumor weight was measured in mice induced with human mammary carcinoma at a dose of 33 mg/Kg; assay type: functional; summary of the method: as §2
# B16 [14] = assay: Concentration required to inhibit the proliferation of B16 melanoma cells was determined; assay type: functional, cell-based; details: Mus musculus
# Mus musculus [15] = assay: Initial average tumor weight was measured in mice induced with human mammary carcinoma at a dose of 4.13 mg/Kg; assay type: functional; summary of the method: as §2
# Mus musculus [16] = assay: Number of survivors after 11 days at a dose of 16.5 mg/Kg tested in 4 mice; assay type: functional; summary of the method: as §3
# [17] = Solubility in water; assay type: physicochemical; details: read-out: S
# Mus musculus [18] = assay: Tumor growth or regression measured as Percent treated by control at a dose of 8.25 mg/Kg to mice with MX-1 xenograft; assay type: functional; summary of the method: as §4
# Mus musculus [19] = assay: Number of survivors after 11 days at a dose of 33 mg/Kg tested in 5 mice; assay type: functional; summary of the method: as §3
# Mus musculus [20] = assay: Initial average tumor weight was measured in mice induced with human mammary carcinoma at a dose of 8.25 mg/Kg; assay type: functional; summary of the method: as §2
# Mus musculus [21] = assay: Initial average tumor weight was measured in mice induced with human mammary carcinoma at a dose of 16.5 mg/Kg; assay type: functional; summary of the method: as §2
# Mus musculus [22] = assay: Final average tumor weight was measured in mice induced with human mammary carcinoma at a dose of 16.5 mg/Kg; assay type: functional; summary of the method: as §2
# Mus musculus [23] = assay: Tumor growth or regression measured as Percent treated by control at a dose of 8.9 mg/kg to mice with MX-1 xenograft; assay type: functional; summary of the method: as §4
# Mus musculus [24] = assay: Final average tumor weight was measured in mice induced with human mammary carcinoma at a dose of 5.9 mg/Kg; assay type: functional; summary of the method: as §2
# Mus musculus [25] = assay: Number of survivors after 11 days at a dose of 30 mg/kg tested in 6 mice; assay type: functional; summary of the method: as §3
# Mus musculus [26] = assay: Tumor growth or regression measured as Percent treated by control at a dose of 5.9 mg/Kg to mice with MX-1 xenograft; assay type: functional; summary of the method: as §4
# Mus musculus [27] = assay: Tumor growth or regression measured as Percent treated by control at a dose of 20 mg/Kg to mice with MX-1 xenograft; CR refers to complete remission or when the tumor is no longer detectable; assay type: functional, organism-based; summary of the method: as §2
# Mus musculus [28] = assay: Initial average tumor weight was measured in mice induced with human mammary carcinoma at a dose of 8.9 mg/Kg; assay type: functional; summary of the method: as §2
# Mus musculus [29] = assay: Final average tumor weight was measured in mice induced with human mammary carcinoma at a dose of 20 mg/Kg; assay type: functional; summary of the method: as §2
# Mus musculus [30] = assay: Number of survivors after 11 days at a dose of 5.9 mg/Kg tested in 6 mice; assay type: functional; summary of the method: as §3
# Mus musculus [31] = assay: Initial average tumor weight was measured in mice induced with human mammary carcinoma at a dose of 30 mg/kg; assay type: functional; summary of the method: as §2
# Mus musculus [32] = assay: Tumor growth or regression measured as Percent treated by control at a dose of 13 mg/Kg to mice with MX-1 xenograft; CR refers to complete remission or when the tumor is no longer detectable; assay type: functional, organism-based; summary of the method: as §2
# Mus musculus [33] = assay: Initial average tumor weight was measured in mice induced with human mammary carcinoma at a dose of 5.9 mg/Kg; assay type: functional; summary of the method: as §2
# Mus musculus [34] = assay: final average tumor weight was measured in mice induced with human mammary carcinoma at a dose of 13 mg/Kg; assay type: functional; summary of the method: as §4
# Mus musculus [35] = assay: Final average tumor weight was measured in mice induced with human mammary carcinoma at a dose of 30 mg/kg; assay type: functional; summary of the method: as §2
# Mus musculus [36] = assay: Number of survivors after 11 days at a dose of 13 mg/Kg tested in 6 mice; assay type: functional; summary of the method: as §3
# Mus musculus [37] = assay: Tumor growth or regression measured as Percent treated by control at a dose of 30 mg/Kg to mice with MX-1 xenograft; Tox refers to toxicity or when < 65% of the animals survive the test; assay type: functional, organism-based; summary of the method: as §2
# Mus musculus [38] = assay: Number of survivors after 11 days at a dose of 8.9 mg/Kg tested in 6 mice; assay type: functional; summary of the method: as §3
# Mus musculus [39] = assay: Initial average tumor weight was measured in mice induced with human mammary carcinoma at a dose of 20 mg/Kg; assay type: functional; summary of the method: as §2
# Mus musculus [40] = assay: Initial average tumor weight was measured in mice induced with human mammary carcinoma at a dose of 13 mg/Kg; assay type: functional; summary of the method: as §2
# Mus musculus [41] = assay: Final average tumor weight was measured in mice induced with human mammary carcinoma at a dose of 8.9 mg/Kg; assay type: functional; summary of the method: as §2
# Mus musculus [42] = assay: Number of survivors after 11 days at a dose of 20 mg/Kg tested in 6 mice; assay type: functional; summary of the method: as §3
compound,measurement,setting,value
CC(=O)O[C@H]1C(=O)[C@]2(C)[C@@H](OC(=O)CN(C)C)C[C@H]3OC[C@@]3(OC(C)=O)[C@H]2[C@H](OC(=O)c2ccccc2)[C@]2(O)C[C@H](OC(=O)[C@H](O)[C@@H](NC(=O)c3ccccc3)c3ccccc3)C(C)=C1C2(C)C.CS(=O)(=O)O,Change in cell number,B16 [1],-60%
same,Relative antitumor activity,Mus musculus [2],3
same,T/C,Mus musculus [3],Complete remission
same,Relative effect,B16 [4],0.43
same,No. of survivors,Mus musculus [5],4
same,Relative effect,Bos taurus,0.77
same,T/C,Mus musculus [6],-93%
same,T/C,Mus musculus [7],34%
same,Final average tumor weight,Mus musculus [8],4.19 mg
same,Change in cell number,B16 [9],222%
same,Final average tumor weight,Mus musculus [10],0 mg
same,No. of survivors,Mus musculus [11],4
same,Final average tumor weight,Mus musculus [12],5.66 mg
same,Initial average tumor weight,Mus musculus [13],0.74 mg
same,IC50,B16 [14],0.044 µM
same,Initial average tumor weight,Mus musculus [15],0.74 mg
same,No. of survivors,Mus musculus [16],3
same,solubility,[17],> 1.87 mM
same,T/C,Mus musculus [18],23%
same,No. of survivors,Mus musculus [19],4
same,Initial average tumor weight,Mus musculus [20],0.81 mg
same,Initial average tumor weight,Mus musculus [21],0.59 mg
same,Final average tumor weight,Mus musculus [22],0.04 mg
CC(=O)O[C@H]1C(=O)[C@@]2(C)[C@H]([C@H](OC(=O)c3ccccc3)[C@]3(O)C[C@H](OC(=O)[C@H](OC(=O)CN(C)C)[C@@H](NC(=O)c4ccccc4)c4ccccc4)C(C)=C1C3(C)C)[C@]1(OC(C)=O)CO[C@@H]1C[C@@H]2O.CS(=O)(=O)O,T/C,Mus musculus [23],-53%
same,Final average tumor weight,Mus musculus [24],0.13 mg
same,Change in cell number,B16 [1],84%
same,Relative antitumor activity,Mus musculus [2],2
same,No. of survivors,Mus musculus [25],1
same,T/C,Mus musculus [26],-78%
same,T/C,Mus musculus [27],Complete remission
same,Relative effect,B16 [4],0.9
same,Initial average tumor weight,Mus musculus [28],0.77 mg
same,Final average tumor weight,Mus musculus [29],0 mg
same,No. of survivors,Mus musculus [30],6
same,Relative effect,Bos taurus,0.25
same,Initial average tumor weight,Mus musculus [31],0.68 mg
same,T/C,Mus musculus [32],Complete remission
same,Initial average tumor weight,Mus musculus [33],0.61 mg
same,Change in cell number,B16 [9],261%
same,Final average tumor weight,Mus musculus [34],0 mg
same,Final average tumor weight,Mus musculus [35],0 mg
same,No. of survivors,Mus musculus [36],4
same,IC50,B16 [14],0.021 µM
same,T/C,Mus musculus [37],Toxic
same,solubility,[17],4.83 mM
same,No. of survivors,Mus musculus [38],5
same,Initial average tumor weight,Mus musculus [39],0.56 mg
same,Initial average tumor weight,Mus musculus [40],0.64 mg
same,Final average tumor weight,Mus musculus [41],0.36 mg
same,No. of survivors,Mus musculus [42],4
